Laboratory results taken from ChEMBL document CHEMBL5058577, “EUbOPEN Chemogenomics Library 2 (Multiplex)” (2022).

System: Fibroblast
Test: Multiplex assay against human fibroblast
Format: toxicity, cell-based
In short: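 Imaging took place on a CQ1 microscope at 37°C and 5% CO2 once compound had been added to live cells stained at seeding with Hoechst33342, BioTracker Green Microtubule Cytoskeleton Dye, MitoTracker Red and Annexin V Alexa Fluor 680. CellPathfinder machine-learning gating classed cells as Hoechst high-intensity objects or normal cells, classed normal cells as having healthy, pyknosed or fragmented nuclei, and classed pyknosed cells as mitotic or apoptotic. Tubulin, mitochondrial-mass and membrane-permeability phenotypes are per cents of the healthy-nucleus cells.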

[1] = 12 h, 1 µM, compound concentration 1 uM, replicate 1
[2] = 12 h, 1 µM, compound concentration 1 uM, replicate 2
[3] = 12 h, 10 µM, compound concentration 10 uM, replicate 1
[4] = 12 h, 10 µM, compound concentration 10 uM, replicate 2
[5] = 24 h, 1 µM, compound concentration 1 uM, replicate 1
[6] = 24 h, 1 µM, compound concentration 1 uM, replicate 2
[7] = 24 h, 10 µM, compound concentration 10 uM, replicate 1
[8] = 24 h, 10 µM, compound concentration 10 uM, replicate 2
[9] = 48 h, 1 µM, compound concentration 1 uM, replicate 1
[10] = 48 h, 1 µM, compound concentration 1 uM, replicate 2
[11] = 48 h, 10 µM, compound concentration 10 uM, replicate 1
[12] = 48 h, 10 µM, compound concentration 10 uM, replicate 2

COc1cc2nc(N3CCN(C(=O)c4ccco4)CC3)nc(N)c2cc1OC.Cl [PRAZOSIN HYDROCHLORIDE]
Population Apoptotic (%) [1]: 38%
Population Fragmented Nuclei (%) [1]: 22%
Population Healthy Nuclei (%) [1]: 57%
Population Hoechst High Intensity Objects (%) [1]: 1%
Population Membrane Permeable-Phenotype (%) [1]: 1%
Population Mitochondria Different-Phenotype (%) [1]: 1%
Population Mitotic Cells (%) [1]: 61%
Population Normal (%) [1]: 98%
Population Pyknosed Nuclei (%) [1]: 19%
Population Tubulin-Different-Phenotype (%) [1]: 26%
Total Cell Count [1]: 174
Population Apoptotic (%) [2]: 49%
Population Fragmented Nuclei (%) [2]: 20%
Population Healthy Nuclei (%) [2]: 52%
Population Hoechst High Intensity Objects (%) [2]: 4%
Population Membrane Permeable-Phenotype (%) [2]: 5%
Population Mitochondria Different-Phenotype (%) [2]: 7%
Population Mitotic Cells (%) [2]: 50%
Population Normal (%) [2]: 95%
Population Pyknosed Nuclei (%) [2]: 27%
Population Tubulin-Different-Phenotype (%) [2]: 46%
Total Cell Count [2]: 194
Population Apoptotic (%) [3]: 44%
Population Fragmented Nuclei (%) [3]: 23%
Population Healthy Nuclei (%) [3]: 64%
Population Hoechst High Intensity Objects (%) [3]: 1%
Population Membrane Permeable-Phenotype (%) [3]: 0%
Population Mitochondria Different-Phenotype (%) [3]: 7%
Population Mitotic Cells (%) [3]: 56%
Population Normal (%) [3]: 98%
Population Pyknosed Nuclei (%) [3]: 12%
Population Tubulin-Different-Phenotype (%) [3]: 49%
Total Cell Count [3]: 198
Population Apoptotic (%) [4]: 31%
Population Fragmented Nuclei (%) [4]: 35%
Population Healthy Nuclei (%) [4]: 42%
Population Hoechst High Intensity Objects (%) [4]: 5%
Population Membrane Permeable-Phenotype (%) [4]: 9%
Population Mitochondria Different-Phenotype (%) [4]: 3%
Population Mitotic Cells (%) [4]: 68%
Population Normal (%) [4]: 94%
Population Pyknosed Nuclei (%) [4]: 21%
Population Tubulin-Different-Phenotype (%) [4]: 65%
Total Cell Count [4]: 155
Population Apoptotic (%) [5]: 50%
Population Fragmented Nuclei (%) [5]: 20%
Population Healthy Nuclei (%) [5]: 63%
Population Hoechst High Intensity Objects (%) [5]: 2%
Population Membrane Permeable-Phenotype (%) [5]: 0%
Population Mitochondria Different-Phenotype (%) [5]: 2%
Population Mitotic Cells (%) [5]: 50%
Population Normal (%) [5]: 97%
Population Pyknosed Nuclei (%) [5]: 15%
Population Tubulin-Different-Phenotype (%) [5]: 28%
Total Cell Count [5]: 181
Population Apoptotic (%) [6]: 45%
Population Healthy Nuclei (%) [6]: 57%
Population Hoechst High Intensity Objects (%) [6]: 7%
Population Membrane Permeable-Phenotype (%) [6]: 12%
Population Mitochondria Different-Phenotype (%) [6]: 3%
Population Mitotic Cells (%) [6]: 54%
Population Normal (%) [6]: 92%
Population Pyknosed Nuclei (%) [6]: 21%
Population Tubulin-Different-Phenotype (%) [6]: 58%
Total Cell Count [6]: 185
Population Apoptotic (%) [7]: 46%
Population Fragmented Nuclei (%) [7]: 23%
Population Healthy Nuclei (%) [7]: 69%
Population Hoechst High Intensity Objects (%) [7]: 3%
Population Membrane Permeable-Phenotype (%) [7]: 0%
Population Mitochondria Different-Phenotype (%) [7]: 6%
Population Mitotic Cells (%) [7]: 53%
Population Normal (%) [7]: 96%
Population Pyknosed Nuclei (%) [7]: 6%
Population Tubulin-Different-Phenotype (%) [7]: 45%
Total Cell Count [7]: 201
Population Apoptotic (%) [8]: 61%
Population Fragmented Nuclei (%) [8]: 35%
Population Healthy Nuclei (%) [8]: 49%
Population Hoechst High Intensity Objects (%) [8]: 7%
Population Membrane Permeable-Phenotype (%) [8]: 10%
Population Mitochondria Different-Phenotype (%) [8]: 11%
Population Mitotic Cells (%) [8]: 38%
Population Normal (%) [8]: 92%
Population Pyknosed Nuclei (%) [8]: 15%
Population Tubulin-Different-Phenotype (%) [8]: 73%
Total Cell Count [8]: 152
Population Apoptotic (%) [9]: 52%
Population Fragmented Nuclei (%) [9]: 24%
Population Healthy Nuclei (%) [9]: 62%
Population Hoechst High Intensity Objects (%) [9]: 3%
Population Membrane Permeable-Phenotype (%) [9]: 0%
Population Mitochondria Different-Phenotype (%) [9]: 1%
Population Mitotic Cells (%) [9]: 47%
Population Normal (%) [9]: 96%
Population Pyknosed Nuclei (%) [9]: 13%
Population Tubulin-Different-Phenotype (%) [9]: 22%
Total Cell Count [9]: 182
Population Apoptotic (%) [10]: 66%
Population Fragmented Nuclei (%) [10]: 29%
Population Healthy Nuclei (%) [10]: 56%
Population Membrane Permeable-Phenotype (%) [10]: 8%
Population Mitochondria Different-Phenotype (%) [10]: 6%
Population Mitotic Cells (%) [10]: 33%
Population Pyknosed Nuclei (%) [10]: 14%
Population Tubulin-Different-Phenotype (%) [10]: 57%
Total Cell Count [10]: 197
Population Apoptotic (%) [11]: 66%
Population Fragmented Nuclei (%) [11]: 25%
Population Healthy Nuclei (%) [11]: 68%
Population Hoechst High Intensity Objects (%) [11]: 1%
Population Membrane Permeable-Phenotype (%) [11]: 0%
Population Mitochondria Different-Phenotype (%) [11]: 4%
Population Mitotic Cells (%) [11]: 33%
Population Normal (%) [11]: 98%
Population Pyknosed Nuclei (%) [11]: 6%
Population Tubulin-Different-Phenotype (%) [11]: 32%
Total Cell Count [11]: 201
Population Apoptotic (%) [12]: 46%
Population Fragmented Nuclei (%) [12]: 42%
Population Healthy Nuclei (%) [12]: 49%
Population Hoechst High Intensity Objects (%) [12]: 5%
Population Membrane Permeable-Phenotype (%) [12]: 5%
Population Mitochondria Different-Phenotype (%) [12]: 5%
Population Mitotic Cells (%) [12]: 53%
Population Normal (%) [12]: 94%
Population Pyknosed Nuclei (%) [12]: 8%
Population Tubulin-Different-Phenotype (%) [12]: 48%
Total Cell Count [12]: 170
